Mdm2 MdmX PPI = disrupts the human Mdm2-MdmX interaction | hit rate 3% among 330,000 | SaOS-2 split-luciferase Mdm2/MdmX complementation, luminescence | O15151+Q00987 | AID 485346 | inhibition, % at 8 µM;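 active = inhibition of at least 50% at 8 µM in the primary screen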
Calb FLC = C. albicans growth modulation with fluconazole; AID 1979; growth inhibition, % (test concentration not listed); C. albicans CaCi-2 (fluconazole-resistant clinical isolate) + fluconazole, Alamar Blue growth, 48 h; hit rate 0.57% among 300,000;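 active = growth inhibition above about 58% in most replicates, limit read from the data, passing the limit was not always enough; inconclusive = exactly half the replicates above a set limit; inactive = most replicates below a set limit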;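 also: all wells also contain fluconazole at 8 µg/ml as a sub-toxic cotreatment; 0% = median of DMSO wells and 100% = median of geldanamycin control wells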
T cruzi inh = blocks replication of Trypanosoma cruzi | T. cruzi beta-gal in NIH3T3, luminescence, 90 h | inhibition, % (no concentration beside the values) | hit rate 1.4% among 300,000 | AID 1885;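 active = mean inhibition across valid replicates above about 55%, limit read from the data; inconclusive = mean below that limit but half or more replicates reach it; inactive = mean below it, under half of replicates reach it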;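 also: signal also drops with host cell toxicity which is not excluded here; 0% = plate median of DMSO wells and 100% = zero luminescence signal; higher percent means less beta-gal luminescence so fewer parasites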
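Material: NIH/3T3 host cells with β-galactosidase reporter T. cruzi; Input: 5,000 host fibroblasts per well; Medium: DMEM, 2% fetal bovine serum; Compound: 50 nL DMSO compound solution per well; Schedule: 3 h host attachment, then at least 90 h co-culture; Detection: luminescent β-galactosidase signal after 60 min lysis.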
Beta cell apopt = beta cell apoptosis inhibition; INS-1E cytokine-induced death, ATP luminescence, 48 h; percent of positive-control rescue, neutral wells zero; protection from apoptosis, % (no concentration beside the values); hit rate 0.8% among 300,000; AID 435005;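 active = Every replicate reaches about 75%, or at least half do and their mean reaches it too, limit read from the data; inconclusive = At least half of replicates reach the limit but their mean does not; inactive = Under half of replicates reach the limit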;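 also: 0% = cytokine-treated negative control wells and 100% = positive control rescue; higher means more ATP so stronger rescue from cytokine killing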
CSC inhib = blocks cancer stem cells. inhibition, % at 7.5 µM. cancer stem cell-like cells viability, luminescence. hit rate 1.1% among 300,000; in the data active = inhibition above about 75%; inconclusive = no clear call, values can overlap the other calls; tested in HMLE shEcad cells
NALP3 yeast inh = NALP3 inhibition in yeast | Yeast reconstituted NLRP3/ASC/caspase-1, beta-gal luminescence, 24 h | inhibition, % at 10 µM | hit rate 0.39% among 330,000 | AID 2825;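 active = inhibition of 50% or more; inactive = inhibition below 50%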;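 also: plate controls were induced DMSO wells for no effect and uninduced yeast grown without galactose for full effect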
Mdm2 MdmX conf = human Mdm2/MdmX binding inhibition, confirmed; shares compounds with Mdm2 MdmX PPI; luminescent assay; inhibition, % at 8 µM; hit rate 55% among 10,000; in the data active = inhibition above about 40%
FLuc counter = inhibits full-length luciferase, flagging false Mdm2/MdmX hits. shares compounds with Mdm2 MdmX PPI. SaOS-2 full-length luciferase counterscreen, luminescence. inhibition, % at 8 µM. hit rate 77% among 6,200. AID 504607;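 active = mean inhibition at 8 µM reaching about 37%, which flags the compound as non-specific, limit read from the data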;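 also: p53-null SaOS-2 cells with luciferase driven by a doxycycline-inducible promoter; compound on cells about two nights before reading with doxycycline added after day one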
Starred values were filed as active, the others as inactive. This is a sample that favours compounds with a hit; in the whole collection about 5.3% have one here.

`Cc1ccc(SCC(=O)Nc2cccc(C(=O)NC(C)(C)C)c2)cc1` gave Mdm2 MdmX PPI -23, Calb FLC 4, T cruzi inh 11, Beta cell apopt -3, CSC inhib -12 and NALP3 yeast inh 20.
`O=C(N/N=C/c1ccc(Br)s1)c1ccco1` gave Mdm2 MdmX PPI -22, Calb FLC 2, T cruzi inh -15, Beta cell apopt -2, CSC inhib -5 and NALP3 yeast inh 13.
For C/C(=N/NC(=O)c1ccc(Cl)s1)c1ccc(NC(=O)COc2ccc(Cl)cc2)cc1 the results were Mdm2 MdmX PPI 78*, Calb FLC 6, T cruzi inh 1, Beta cell apopt 6, CSC inhib -2, NALP3 yeast inh 10 and Mdm2 MdmX conf 6.
Screening O=C(CCCN1C(=O)/C(=C/c2ccccc2)SC1=S)Nc1cccc(O)c1 returned Mdm2 MdmX PPI 100*, Calb FLC 22, T cruzi inh 24, Beta cell apopt -7, NALP3 yeast inh 12, Mdm2 MdmX conf 93* and FLuc counter 58*.
`COC(=O)Nc1ccc(S(=O)(=O)N2CCCCC2C(=O)O)cc1` (centres undefined) gave Mdm2 MdmX PPI 19, Calb FLC -12, T cruzi inh -4, Beta cell apopt -4, CSC inhib -16 and NALP3 yeast inh 10.
OC(CNCCc1ccc(C(F)(F)F)cc1)COC(c1ccccc1)c1ccccc1 (centres undefined) was read as Mdm2 MdmX PPI 87*, Calb FLC 4, T cruzi inh 46, Beta cell apopt 23, CSC inhib 107*, NALP3 yeast inh 26, Mdm2 MdmX conf 42* and FLuc counter 56*.
`Cc1ccc2nc(CSc3nnc4ccccn34)cc(=O)n2c1` gave Mdm2 MdmX PPI 15, Calb FLC 18, T cruzi inh -1, Beta cell apopt -4, CSC inhib -5 and NALP3 yeast inh 14.
For Cc1cccc(-n2ncc3c(N(C)C4CCCCC4)ncnc32)c1 the results were Mdm2 MdmX PPI 90*, Calb FLC 3, T cruzi inh 27, CSC inhib 55, NALP3 yeast inh 38, Mdm2 MdmX conf 87* and FLuc counter 84*.
For COc1ccc(COc2cc(-c3cccc(OC)c3)nc3ccc(NC(=O)c4ccc(OC)cc4)cc23)cc1 the results were Mdm2 MdmX PPI 52*, Calb FLC -7, T cruzi inh 3, Beta cell apopt 25, CSC inhib 62, NALP3 yeast inh 22, Mdm2 MdmX conf 40* and FLuc counter 62*.
For O=C(CC1S/C(=N/N=C/C=C/c2ccccc2)NC1=O)Nc1ccc(Cl)c(Cl)c1 (centres undefined) the results were Mdm2 MdmX PPI 63*, Calb FLC 0, T cruzi inh 7, Beta cell apopt 0, CSC inhib 8, NALP3 yeast inh 9 and Mdm2 MdmX conf 12.
For CC(=O)Nc1ccc2c3c(cccc13)CC2 the results were Mdm2 MdmX PPI 16, Calb FLC 17, T cruzi inh -9, Beta cell apopt -1, CSC inhib 18 and NALP3 yeast inh -3.
COc1cc(NC(=O)c2cccc(F)c2)ccc1NC(=O)c1cc2ccccc2o1 was read as Mdm2 MdmX PPI 87*, Calb FLC -6, T cruzi inh -9, Beta cell apopt 3, CSC inhib -4, NALP3 yeast inh -5, Mdm2 MdmX conf 62* and FLuc counter 86*.
For O=C(CCn1cnc(-c2ccccc2)c1-c1ccccc1)N/N=C/c1ccc(O)cc1 the results were Mdm2 MdmX PPI 19, Calb FLC 20, T cruzi inh -3, Beta cell apopt -4, CSC inhib -8 and NALP3 yeast inh 11.
CCN(CC)C(=O)COc1ccc(/C(C)=N/Nc2ncc(Cl)cc2Cl)cc1 was read as Mdm2 MdmX PPI -7, Calb FLC -14, T cruzi inh -3, Beta cell apopt 2, CSC inhib -5 and NALP3 yeast inh -7.
Screening Cc1ccc(N=Nc2ccc(O)c3ncccc23)cc1C returned Mdm2 MdmX PPI 78*, Calb FLC 9, T cruzi inh 66*, Beta cell apopt -6, CSC inhib 1, NALP3 yeast inh 6, Mdm2 MdmX conf 88* and FLuc counter 26.
O=C(Nc1cccnc1)c1ccccc1NS(=O)(=O)c1ccc(F)cc1 was read as Mdm2 MdmX PPI 26, Calb FLC -7, T cruzi inh -10, Beta cell apopt 4, CSC inhib 18 and NALP3 yeast inh -8.
Screening Cc1ccc2c(c1)c(/C=C/c1cc[n+](C)cc1)c(C)n2C returned Mdm2 MdmX PPI 83*, Calb FLC 89*, T cruzi inh 66*, Beta cell apopt 90*, CSC inhib 7, NALP3 yeast inh 26, Mdm2 MdmX conf 59* and FLuc counter 49*.
Screening O=C(O)/C=C\C(=O)N1CCc2ccccc21 returned Mdm2 MdmX PPI -18, Calb FLC 0, T cruzi inh -1, Beta cell apopt -2, CSC inhib 0 and NALP3 yeast inh 6.
`Cc1ccc(C)c(C(=O)c2ccccc2NC(=O)c2ccccn2)c1` gave Mdm2 MdmX PPI 57*, Calb FLC 12, T cruzi inh 14, Beta cell apopt 3, CSC inhib 70, NALP3 yeast inh 21, Mdm2 MdmX conf 58* and FLuc counter 73*.
For COc1cc(SC)ccc1C(=O)Nc1ccc(Br)cn1 the results were Mdm2 MdmX PPI 60*, Calb FLC -10, T cruzi inh 21, Beta cell apopt 5, CSC inhib -4, NALP3 yeast inh 15, Mdm2 MdmX conf 48* and FLuc counter 126*.
O=c1c2ccccc2[nH]c(=S)n1CCCN1CCN(c2ccccc2)CC1 was read as Mdm2 MdmX PPI 80*, Calb FLC 12, T cruzi inh 58*, Beta cell apopt 0, CSC inhib 24, NALP3 yeast inh 20, Mdm2 MdmX conf 43* and FLuc counter 63*.
For CCn1c2ccccc2c2cc(NC(=O)CSc3nnc(-c4cccc(Cl)c4)o3)ccc21 the results were Mdm2 MdmX PPI 52*, Calb FLC -6, T cruzi inh 6, Beta cell apopt 3, CSC inhib 8, NALP3 yeast inh 37 and Mdm2 MdmX conf 31.
For CCOC(=O)c1cc(C(=O)n2cc(Cl)cn2)nn1C the results were Mdm2 MdmX PPI 2, Calb FLC 5, T cruzi inh 4, Beta cell apopt -3, CSC inhib -11 and NALP3 yeast inh 3.
Screening COc1ccc(C(=O)O/N=C(\N)Cc2cccs2)cc1OC returned Mdm2 MdmX PPI 86*, Calb FLC 1, T cruzi inh -16, Beta cell apopt 0, CSC inhib -3, NALP3 yeast inh -13, Mdm2 MdmX conf 51* and FLuc counter 68*.

Bioassay records as filed in PubChem.
